# STAT3 activator: increases IL-6 driven STAT3 reporter signal | U3A cells, IL-6 STAT3-luciferase reporter, luminescence; 100% = signal with IL-6 EC80 alone | activation (% of control), % at 5.6 µM | hit rate 0.91% among 190,000 | AID 871;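 active = activation above the screen-wide mean of compound activation plus 3 SD, cut at about 130% in these data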;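 also: 0% = background luminescence of wells with medium and substrate only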
#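 System – human U3A cells carrying STAT3-luciferase construct · Probe or stimulus – Interleukin-6, 33 ng/mL · Schedule – compound 1 h, then IL-6 6 h at 37 °C · Signal – luminescence from STAT3-driven luciferase reporter · Evaluation – percent of IL-6-only median luminescence · Benchmarks – IL-6-only high control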
# STAT1 activator: activators of IFN-gamma induced STAT1 signaling. NIH 3T3 STAT1-luciferase reporter, luminescence; 100% = IFN-gamma alone, no compound. activation (% of control), % at 5.5 µM. hit rate 2.6% among 200,000;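 active = activation above the screen-wide mean activation plus 3 SD, cut at about 130% in these data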;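 also: raw ratio to IFN-gamma control signal so 100% means no change and 0% no light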
# NF-kB neuron act: NF-kB expression increase, human neuronal cells; NF-kB reporter expression; hits give high values; hit rate 1.6% among 190,000; fold change at 12.5 µM; in the data active = fold change above about 3.3
# STAT3 blocker: STAT3 signaling inhibition | AID 862 | inhibition, % at 5.5 µM | U3A cells, IL-6 STAT3-luciferase reporter, luminescence; host cell line lacks STAT1 | hit rate 0.89% among 190,000;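 active = inhibition above the mean inhibition across all screened compounds plus 3 SD, cut at about 44% in these data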;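 also: 0% = DMSO only wells and 100% = 100 µM nifuroxazide control wells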
# APP 5'UTR act: APP 5'UTR luciferase reporter activation | SH-SY5Y APP 5'UTR luciferase reporter, luminescence; zero percent = DMSO vehicle wells | hit rate 1% among 190,000 | activation, % at 2 µM | AID 1276;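 active = activation above a set limit, based on mean plus 3 SD of controls, cut at about 140% in these data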
# STAT1 blocker: reduces IFN-gamma driven STAT1 reporter signal; NIH 3T3 STAT1-luciferase reporter, luminescence; inhibition, % at 5.5 µM; hit rate 0.35% among 200,000; AID 920;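 active = inhibition above a set limit, the mean inhibition across all tested compounds plus 3 SD, cut at about 34% in these data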;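 also: 0% = IFN-gamma with DMSO and 100% = IFN-gamma with 300 µM nifuroxazide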
# STAT1 activ conf: confirmation of STAT1 signaling activators; hit rate 97% among 1,200; activation (% of control), % at 5.7 µM; NIH 3T3 STAT1-luciferase reporter, IFN-gamma potentiation, luminescence; 100% = IFN-gamma EC80 alone, no compound; shares compounds with STAT1 activator; AID 1262;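 active = activation above a set limit carried over from the earlier primary STAT1 screen, cut at about 140% in these data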;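 also: simple ratio to median IFN-gamma plus DMSO wells so 0% means no light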
# NFkB act STAT1ct: activates NF-kappaB, counter-screen to STAT1 activators; shares compounds with STAT1 activator; hit rate 43% among 1,200; activation (% of control), % at 5.7 µM; HEK293T NF-kB luciferase reporter, TNF-alpha stimulated, luminescence; 100% = TNF-alpha with vehicle only;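 active = activation above the mean of solvent-only control wells plus 3 SD, set per campaign, cut at about 130% in these data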;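 also: TNF-alpha given at a submaximal dose yielding about 80% of full reporter signal; values are well signal over median control so 100% means no change and 0% no light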
# STAT3 act STAT1c: activates human STAT3, counter-screen to STAT1 activators; shares compounds with STAT1 activator; hit rate 46% among 1,200; U3A cells STAT3-luciferase reporter, IL-6, luminescence; cells lack STAT1; 100 = IL-6 alone, no compound effect; activation (% of control), % at 5.7 µM; AID 1316;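 active = activation above the solvent-only control well mean plus 3 SD, set per plate batch, cut at about 110% in these data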;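 also: 0% = no luminescence and 100% = median IL-6 plus DMSO wells; higher means more STAT3 reporter activation so hits are non-selective activators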
# Numbers without * were called inactive; . = no result given. Shown are actives, neighbours in structure and some others; about 5.1% of the full set was active somewhere.
SMILES,STAT3 activator,STAT1 activator,NF-kB neuron act,STAT3 blocker,APP 5'UTR act,STAT1 blocker,STAT1 activ conf,NFkB act STAT1ct,STAT3 act STAT1c
CC(C)=CC(=O)Nc1nnc(-c2ccccc2)s1,100,162*,3.2,10,9,-69,196*,135*,104
CC(C)(C)C(=O)c1cnc(Nc2ccccc2Cl)s1,97,158*,5.1*,3,114,-64,204*,133,111*
CCOc1cc(NC(=O)c2cnccn2)c(OCC)cc1NC(=O)c1cccc(F)c1,107,106,1.1,-2,-6,-6,.,.,.
COc1ccccc1CNC(=O)CSc1nnc2ccc(-c3cccnc3)nn12,101,99,1,3,-6,1,.,.,.
COc1ccc2nc(NC(=O)CCNC(=O)c3ccccc3Cl)sc2c1,98,107,1.6,4,10,-9,.,.,.
COc1ccc(-n2ncc3c(NCc4ccco4)ncnc32)cc1,94,162*,3.2,12,95,-68,185*,138*,114*
CCCCC(=O)N/N=C(\C)c1cccc(NC(=O)C2CC2)c1,99,101,1.1,-1,3,1,.,.,.
CC(C)(C)OC(=O)N/N=C\C=C\c1ccc2c(c1)OCO2,103,158*,1.1,-3,.,-66,185*,130,111*
O=c1c(C=NCCN2CCNCC2)c(-c2ccccc2)[nH]n1-c1ccc([N+](=O)[O-])cc1,111,168*,1.8,-12,8,-75,145*,125,120*
CN(c1ccccc1)c1ccc(/C=N/N2CCOCC2)cc1,99,172*,6.8*,4,97,-81,197*,129,108
COc1ccc(-n2c(Cn3c(=O)sc4ccccc43)nnc2SCC(=O)N2CCCCC2)cc1,97,102,1.1,8,9,-2,.,.,.
O=C(N/N=C/c1c[nH]c2ccc(Br)cc12)c1ccccn1,95,105,1.2,7,18,-7,.,.,.
Cc1ccc(-c2cn(-c3ccccc3)c(SCC(N)=O)n2)cc1C,107,112,0.99,-10,17,-13,.,.,.
CNC(=O)c1sc2nc(-c3ccc(OC)cc3)cn2c1C,106,164*,4.8*,-3,146*,-71,188*,135*,105
Cc1ccc(C(=O)N/N=c2\sc3ccccc3n2C)cc1,82,98,1.2,23,18,3,.,.,.
Cc1ccc(C(=O)Nc2ccc(-c3csc(C)n3)cc2)cc1,92,164*,2.6,12,186*,-72,187*,133,93
COc1nc(-c2ccc(C)cc2)ccc1-c1noc(-c2ccco2)n1,112,115,1.3,-12,13,-16,.,.,.
O=C(CSCc1ccccc1)N1CCN(C(=O)c2ccco2)CC1,108,107,1.1,-8,1,-8,.,.,.
Cc1c(C(=O)N2CCc3ccccc3C2)sc2nc(-c3ccccc3)cn12,101,101,1.3,2,7,-1,.,.,.
c1ccc2nc3c(nc2c1)[nH]c1ccccc13,116,160*,5.9*,-12,257*,-66,202*,132,126*
Cc1ccccc1C(=O)NC(NCc1ccco1)C(Cl)(Cl)Cl (stereo not drawn),95,105,0.92,11,18,-5,.,.,.
Cc1csc(SCC(=O)NCc2cccc(Cl)c2)n1,108,100,1.4,-7,5,-1,.,.,.
Cc1ccc(S(=O)(=O)NCC2CCC(C(=O)NCc3ccco3)CC2)cc1 (stereo not drawn),109,95,0.83,-6,6,5,.,.,.
Cc1ccc(-c2nc(Nc3ccccc3)n[nH]2)cc1,96,193*,10*,6,188*,-101,290*,153*,122*
C/C(=N/NC(=O)c1ccoc1C)c1cccc(NC(=O)C2CC2)c1,108,159*,1.6,-11,116,-67,110,109,100
SMILES,STAT3 activator,STAT1 activator,NF-kB neuron act,STAT3 blocker,APP 5'UTR act,STAT1 blocker,STAT1 activ conf,NFkB act STAT1ct,STAT3 act STAT1c
Cc1ccc(NC(=O)c2ccc(N3C(=O)C4CC=C(Cl)CC4C3=O)cc2)cc1 (stereo not drawn),87,99,0.96,22,.,1,.,.,.
Cc1ccc(NC(=S)NC(=O)c2ccc(Br)o2)c(C)c1,90,152*,2.2,15,94,-59,164*,128,107
C=CCn1c(C)cc(C(=O)COC(=O)c2ccc(N)c([N+](=O)[O-])c2)c1C,106,164*,4.4*,-10,211*,-64,243*,132,112*
Cn1c(C(=O)Nc2ccc3c(c2)OCCO3)cc2sccc21,77,186*,9.1*,31,152*,-94,272*,132,103
O=C(O)CCCC(=O)Nc1ccc(C(=O)NCc2cccnc2)cc1,101,104,0.79,2,29,-5,.,.,.
CCOC(=O)c1sc(NC(=O)c2sccc2C)cc1C,82,152*,12*,27,154*,-56,252*,129,101
CCOc1ccc(NC(=O)c2csc3c2CCCC3)cc1,104,171*,3.9*,-5,127,-79,198*,139*,104
Cc1cc(C(=O)Nc2ccc3c(c2)OCO3)cs1,111,157*,4.5*,-9,178*,-50,168*,122,119*
N#C/C(=C/c1ccco1)c1nc2ccccc2s1,95,165*,8.1*,6,186*,-72,226*,131,140*
COc1ccc(-c2nc(-c3ccc(Br)cc3)no2)c(OC)c1,105,155*,6*,-5,94,-59,233*,132,112*
CN(C)c1nc(NCc2ccccc2)nc(N/N=C/c2ccc3c(c2)OCO3)n1,89,108,1,16,-3,-9,.,.,.
COc1cccc(-n2c(Cc3cc(=O)[nH]c(=O)[nH]3)nnc2SCC(=O)N2CCCCCC2)c1,122,98,1,-22,10,2,.,.,.
CC(=O)c1cccc(NC(=S)NC(=O)c2ccc(Cl)cc2)c1,108,162*,2.5,-7,10,-70,173*,118,108
CCCCn1cnc2sc(-c3ccccc3)cc2c1=O,114,162*,5.9*,-13,0,-69,218*,150*,111*
CCCCC(CC)CN1C(=O)/C(=C/c2ccncc2)SC1=S (stereo not drawn),109,98,1.3,-3,17,2,.,.,.
COc1ccc(S(=O)(=O)CC2(O)CCN(C(=O)CC(C)C)CC2)cc1,104,101,1.2,4,-5,-1,.,.,.
COc1cccc(-c2cn3nc4c(nc3n2)CCCC4)c1,88,160*,3.6*,16,170*,-66,191*,111,89

# Assay outcomes: PubChem BioAssay, several laboratories
